Measured values as given in ChEMBL document CHEMBL5143675, “Attenuating the Streptococcus pneumoniae Competence Regulon Using Urea-Bridged Cyclic Dominant-Negative Competence-Stimulating Peptide Analogs” (J Med Chem, 2022).
Activity calls are given as the source filed them. The rule behind the calls is not given here. *1 amine or outer side, *2 acyl side, *3 side chain or, on linkers, in order; H or OH if unused. Where a SMILES comes first, the peptide text is derived from it. Bridges are numbered along the chain shown (N, C = ends). [ ]: non-standard residue; d: D form. Dab = NCC[C@H](N)C(=O)O; CO = O=C([*:1])[*:2]

Columns and labels:
[1] = test system: Streptococcus pneumoniae; assay: Antibacterial activity against erythromycin-resistant Streptococcus pneumoniae D39 infected in CD-1 mouse assessed as reduction in bacterial burden in mouse lung at 4 mg/kg,iv measured after 48 hrs post infection; format: functional, organism-based
In short: (§1)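 Seven-week-old CD-1 mice, male and female, n=10 per cohort, inoculated intranasally with a 1:1 mix of D39-rplL-ErmR and TIGR4-rplL-KanR (2.5×10^6 CFU each). Treated retro-orbitally i.v. with 4 mg/kg or PBS vehicle at 2 and 24 hpi; euthanized at 48 hpi. Lung and spleen homogenates were plated on THY with erythromycin (250 ng/mL) for D39 or […] for TIGR4.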

[2] = Toxicity in CD-1 mouse assessed as appearance of lesions in heart at 4 mg/kg, ip administered daily for 6 days by H and E staining based assay; format: organism-based; details: in vivo, 144 h, time 6 day
[3] = Toxicity in CD-1 mouse assessed as increase in body weight at 4 mg/kg, ip administered daily for 6 days; format: organism-based; details: in vivo, 144 h, time 6 day
[4] = Toxicity in Streptococcus pneumoniae D39 infected CD-1 mouse model assessed as mortality at 4 mg/kg,iv measured after 120 hrs post infection; format: organism-based; details: in vivo
In short: (§2)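 Seven-week-old CD-1 mice, male and female, n=15 per cohort, isoflurane-anaesthetized, infected intranasally with D39 (4.5×10^6 CFU) or TIGR4 (1.07×10^6 CFU). Treated retro-orbitally i.v. with 4 mg/kg or PBS vehicle at 2 and 24 hpi; mortality monitored for 120 hpi.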

[5] = Toxicity in CD-1 mouse assessed as appearance of lesions in liver at 4 mg/kg, ip administered daily for 6 days by H and E staining based assay; format: organism-based; details: in vivo, 144 h, time 6 day
[6] = test system: Streptococcus pneumoniae; assay: Antagonist activity against CSP1-mediated pneumolysin release in Streptococcus pneumoniae D39 assessed as inhibition of autolytic release of pneumolysin at 46 to 368 nM in presence of CSP1 by Western blot analysis; details: filed as antagonist, dose 46-368 nM
[7] = test system: Streptococcus pneumoniae; assay: Antibacterial activity against erythromycin-resistant Streptococcus pneumoniae D39 infected in CD-1 mouse assessed as reduction in bacterial burden in mouse spleen at 4 mg/kg,iv measured after 48 hrs post infection; format: functional, organism-based; in short: as §1
[8] = test system: Erythrocyte; assay: Hemolytic activity against sheep RBC assessed as hemolysis using compound treated Streptococcus pneumoniae TIGR4 cultured PLY supernatant at 46 to 368 nM incubated for 30 mins; format: toxicity, cell-based, Ovis aries; details: 0.5 h, 0.368 µM, dose 46-368 nM
In short: (§3)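 Supernatants: centrifuged, 0.22 μm filtered, concentrated 50x, serially two-fold diluted, 10 mM DTT for 15 min at room temperature. Then mixed with 2% sheep RBC for 30 min at 37 °C; A541 of cleared supernatant read. HU = highest dilution giving 50% lysis. Triplicate.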

[9] = test system: Erythrocyte; assay: Hemolytic activity against sheep RBC assessed as hemolysis using compound treated Streptococcus pneumoniae D39 cultured PLY supernatant at 46 to 368 nM incubated for 30 mins; format: toxicity, cell-based, Ovis aries; details: 0.5 h, 0.368 µM, dose 46-368 nM; in short: as §3
[10] = Toxicity in CD-1 mouse assessed as appearance of lesions in kidney at 4 mg/kg, ip administered daily for 6 days by H and E staining based assay; format: organism-based; details: in vivo, 144 h, time 6 day
[11] = Toxicity in Streptococcus pneumoniae TIGR4 infected CD-1 mouse model assessed as mortality at 4 mg/kg,iv measured after 72 hrs post; format: organism-based; details: in vivo; in short: as §2
[12] = Toxicity in CD-1 mouse assessed as appearance of lesions in lung at 4 mg/kg, ip administered daily for 6 days by H and E staining based assay; format: organism-based; details: in vivo, 144 h, time 6 day
[13] = Toxicity in CD-1 mouse assessed as appearance of lesions in spleen at 4 mg/kg, ip administered daily for 6 days by H and E staining based assay; format: organism-based; details: in vivo, 144 h, time 6 day

Question: Which results are given for `CC[C@H](C)[C@H](NC(=O)[C@H](Cc1ccccc1)NC(=O)[C@@H]1CCNC(=O)NCC[C@H](NC(=O)[C@H](CO)NC(=O)[C@H](CC(C)C)NC(=O)[C@H](CCCNC(=N)N)NC(=O)[C@H](CCSC)NC(=O)[C@H](C)N)C(=O)N[C@@H](Cc2ccccc2)C(=O)N[C@@H](Cc2ccccc2)C(=O)N[C@@H](CCCNC(=N)N)C(=O)N1)C(=O)N[C@@H](CC(C)C)C(=O)N[C@@H](CCC(N)=O)C(=O)N[C@@H](CCCNC(=N)N)C(=O)N[C@@H](CCCCN)C(=O)N[C@@H](CCCCN)C(=O)O` (H-AMRLS[Dab]FFR[Dab]FILQRKK-OH; linker 6-10 via CO)?
Answer: Activity [1]: Active; Activity [2]: Non-Toxic; Activity [3]: Non-Toxic; Activity [4]: Non-Toxic; Activity [5]: Non-Toxic; Activity [6]: Active; Activity [7]: Active; Activity [8]: Toxic; Activity [9]: Non-Toxic; Activity [10]: Non-Toxic; mortality at 72 h [11]: 50%; Activity [12]: Non-Toxic; Activity [13]: Non-Toxic
